The subject of series [1] is Trypanosoma cruzi. The experiment in a line: Antitrypanosomal activity against Trypanosoma cruzi Tulahuen 2 epimastigotes assessed as inhibition of parasite growth at 25 uM relative to control. The series is classed as functional. The settings on record: read-out: GI. An outline of the steps:
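Epimastigotes of T. cruzi Tulahuen 2 strain exposed to compound at 25 µM. Growth inhibition is given as percentage relative to untreated parasites. Values are means of three separate experiments, SD under 10%.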

The test system of series [2] is Trypanosoma cruzi. In words: Antitrypanosomal activity against Trypanosoma cruzi Tulahuen 2 epimastigotes. The series is classed as functional, organism-based.
Series [3] is described as follows: Octanol-water partition coefficient of the compound. The series is classed as physicochemical.

As usually defined, the IC50 is the concentration at which inhibition is half-maximal. What is called logP is a log measure of how a compound divides between an organic and an aqueous phase. Lower therefore signals a more hydrophilic compound. Turning to `N#Cc1c(-c2cccs2)[n+]([O-])c2ccc(F)cc2[n+]1[O-]`, in the series with Trypanosoma cruzi [1], the inhibition of growth at 25 µM stood at 100%. Further, the IC50 in the series with Trypanosoma cruzi [2] is 13 µM. The logP in series [3] was found to be 1.75.
On the same counts, the results for `N#Cc1c(-c2cccs2)[n+]([O-])c2ccc(Cl)cc2[n+]1[O-]` are 100%, 7.1 µM and 1.89.
On the same counts, the results for `Cc1ccc2c(c1)[n+]([O-])c(C#N)c(-c1cccs1)[n+]2[O-]` are 74.3%, 14.8 µM and 1.62.
The corresponding values for `N#Cc1c(-c2cccs2)[n+]([O-])c2ccc(C(F)(F)F)cc2[n+]1[O-]` are 100%, 7.8 µM and 2.27.
For the molecule `COc1ccc2c(c1)[n+]([O-])c(C#N)c(-c1cccs1)[n+]2[O-]`, in the series with Trypanosoma cruzi [1], the inhibition of growth at 25 µM was found to be 109%. Also, half-maximal inhibition in the series with Trypanosoma cruzi [2] (IC50) required 14.3 µM. In series [3], this molecule yielded a logP of 1.11.
As to `N#Cc1c(-c2ccccc2)[n+]([O-])c2cc(F)c(F)cc2[n+]1[O-]`, in the series with Trypanosoma cruzi [1], the inhibition of growth at 25 µM amounted to 81.1%. For the same molecule, half-maximal inhibition with Trypanosoma cruzi [2] (IC50) was put at 15.3 µM. In series [3], this molecule came in with a lipophilicity (logP) of 2.62.
The corresponding values for `N#Cc1c(-c2ccco2)[n+]([O-])c2ccccc2[n+]1[O-]` are 46.3%, 25 µM and 0.582.
The corresponding values for `N#Cc1c(-c2ccco2)[n+]([O-])c2ccc(F)cc2[n+]1[O-]` are 83.4%, 14.9 µM and 0.983.
On to `N#Cc1c(-c2ccco2)[n+]([O-])c2ccc(Cl)cc2[n+]1[O-]`, for which the inhibition of growth at 25 µM with Trypanosoma cruzi [1] was found to be 64.5%. It took 18.9 µM to reach half-maximal inhibition in the series on Trypanosoma cruzi [2] (IC50). The logP in series [3] came out at 1.11.
The corresponding values for `Cc1ccc2c(c1)[n+]([O-])c(C#N)c(-c1ccco1)[n+]2[O-]` are 68.5%, 18.1 µM and 0.845.
Turning to `N#Cc1c(-c2ccco2)[n+]([O-])c2ccc(C(F)(F)F)cc2[n+]1[O-]`, the inhibition of growth at 25 µM in the series on Trypanosoma cruzi [1] turned out to be 100%. The concentration for half-maximal inhibition (IC50) in the series on Trypanosoma cruzi [2] worked out at 12.5 µM. In addition, the logP in series [3] stood at 1.5.
The corresponding values for `COc1ccc2c(c1)[n+]([O-])c(C#N)c(-c1ccco1)[n+]2[O-]` are 33.4%, more than 25 µM and 0.354.
For `N#Cc1c(-c2cccs2)[n+]([O-])c2ccccc2[n+]1[O-]`, the inhibition of growth at 25 µM in the series with Trypanosoma cruzi [1] was determined as 100%. For the same molecule, in the series with Trypanosoma cruzi [2], the 50% inhibitory concentration (IC50) worked out at 12.7 µM. In addition, the log partition coefficient (logP) in series [3] was found to be 1.35.
Take `COc1ccc(-c2c(C#N)[n+]([O-])c3cc(C)ccc3[n+]2[O-])cc1`: the inhibition of growth at 25 µM with Trypanosoma cruzi [1] was determined as 94.6%. The molecule further had an IC50 with Trypanosoma cruzi [2] of 18.9 µM. Besides, in series [3], the lipophilicity (logP) worked out at 1.82.
The corresponding values for `N#Cc1c(-c2ccccc2)[n+]([O-])c2cc(Cl)c(Cl)cc2[n+]1[O-]` are 90%, 15.3 µM and 2.87.
On the same counts, the results for `N#Cc1c(-c2ccc(OC(F)(F)F)cc2)[n+]([O-])c2ccc(C(F)(F)F)cc2[n+]1[O-]` are 100%, 9.2 µM and 2.79.
On the same counts, the results for `N#Cc1c(-c2ccccc2)[n+]([O-])c2ccccc2[n+]1[O-]` are 36.9%, 66.6 µM and 1.84.
Consider `Cc1ccc2c(c1)[n+]([O-])c(C#N)c(-c1ccccc1)[n+]2[O-]`, for which the inhibition of growth at 25 µM in the series on Trypanosoma cruzi [1] was found to be 88.1%. Moreover, the IC50 in the series with Trypanosoma cruzi [2] was found to be 23.7 µM. The molecule further showed a logP in series [3] of 2.09.
On the same counts, the results for `COc1ccc2c(c1)[n+]([O-])c(C#N)c(-c1ccccc1)[n+]2[O-]` are 111%, 19.3 µM and 1.58.
On the same counts, the results for `N#Cc1c(-c2ccc(F)cc2)[n+]([O-])c2ccc(Cl)cc2[n+]1[O-]` are 92.7%, 13.2 µM and 2.74.
For `Cc1ccc2c(c1)[n+]([O-])c(C#N)c(-c1ccc(F)cc1)[n+]2[O-]`, the inhibition of growth at 25 µM with Trypanosoma cruzi [1] worked out at 83.8%. Moreover, inhibition in the series with Trypanosoma cruzi [2] was half-maximal at 17.4 µM (IC50). In series [3], the lipophilicity (logP) was found to be 2.48.
On the same counts, the results for `Cc1ccc2c(c1)[n+]([O-])c(C#N)c(-c1ccc(Cl)cc1)[n+]2[O-]` are 88.4%, 17.4 µM and 2.6.
As for `Cc1ccc(-c2c(C#N)[n+]([O-])c3ccccc3[n+]2[O-])cc1`, the inhibition of growth at 25 µM in the series with Trypanosoma cruzi [1] was determined as 104%. Moreover, in the series with Trypanosoma cruzi [2], the midpoint of inhibition, the IC50, lay at 23.7 µM. The molecule further showed a logP in series [3] of 2.09.
The corresponding values for `Cc1ccc(-c2c(C#N)[n+]([O-])c3cc(Cl)ccc3[n+]2[O-])cc1` are 104%, 17.4 µM and 2.6.
The corresponding values for `COc1ccc2c(c1)[n+]([O-])c(C#N)c(-c1ccc(C)cc1)[n+]2[O-]` are 112%, 18.9 µM and 1.82.
On the same counts, the results for `COc1ccc(-c2c(C#N)[n+]([O-])c3ccccc3[n+]2[O-])cc1` are 110%, 19.3 µM and 1.58.
On to `N#Cc1c(-c2ccc(OC(F)(F)F)cc2)[n+]([O-])c2ccccc2[n+]1[O-]`, for which the inhibition of growth at 25 µM in the series with Trypanosoma cruzi [1] came to 100%. The molecule also had a half-maximal inhibitory concentration (IC50) with Trypanosoma cruzi [2] of 14.5 µM. In addition, in series [3], the logP was 1.94.
For `N#Cc1c(-c2ccc(F)cc2)[n+]([O-])c2ccccc2[n+]1[O-]`, the inhibition of growth at 25 µM in the series with Trypanosoma cruzi [1] was 82.8%. In the series on Trypanosoma cruzi [2], the IC50 was found to be 15.2 µM. Also, the lipophilicity (logP) in series [3] is 2.23.
On the same counts, the results for `N#Cc1c(-c2ccccc2)[n+]([O-])c2ccc(F)cc2[n+]1[O-]` are 89.4%, 15.4 µM and 2.23.
The corresponding values for `N#Cc1c(-c2ccc(F)cc2)[n+]([O-])c2ccc(F)cc2[n+]1[O-]` are 63.8%, 14.4 µM and 2.62.
Take `N#Cc1c(-c2ccc(Cl)cc2)[n+]([O-])c2ccc(F)cc2[n+]1[O-]`: in the series with Trypanosoma cruzi [1], the inhibition of growth at 25 µM was 85.4%. The molecule also registered an IC50 in the series on Trypanosoma cruzi [2] of 13.4 µM. Besides, in series [3], the lipophilicity (logP) worked out at 2.74.
The corresponding values for `Cc1ccc(-c2c(C#N)[n+]([O-])c3cc(C(F)(F)F)ccc3[n+]2[O-])cc1` are 114%, 12.3 µM and 2.95.
In the case of `COc1ccc(-c2c(C#N)[n+]([O-])c3cc(F)ccc3[n+]2[O-])cc1`, the inhibition of growth at 25 µM in the series with Trypanosoma cruzi [1] is 92.2%. This molecule displayed a concentration for half-maximal inhibition (IC50) with Trypanosoma cruzi [2] of 14.3 µM. This molecule also displayed a logP in series [3] of 1.97.
On the same counts, the results for `N#Cc1c(-c2ccc(OC(F)(F)F)cc2)[n+]([O-])c2ccc(Cl)cc2[n+]1[O-]` are 89.1%, 8.3 µM and 2.45.
Turning to `Cc1ccc2c(c1)[n+]([O-])c(C#N)c(-c1ccc(OC(F)(F)F)cc1)[n+]2[O-]`, the inhibition of growth at 25 µM in the series with Trypanosoma cruzi [1] came out at 75.1%. The molecule further yielded an IC50 in the series on Trypanosoma cruzi [2] of 10.7 µM. In series [3], this molecule came in with a lipophilicity (logP) of 2.18.
With `COc1ccc2c(c1)[n+]([O-])c(C#N)c(-c1ccc(OC(F)(F)F)cc1)[n+]2[O-]`, the inhibition of growth at 25 µM in the series with Trypanosoma cruzi [1] came out at 100%. For the same molecule, the IC50 with Trypanosoma cruzi [2] turned out to be 8.2 µM. In series [3], the log partition coefficient (logP) was found to be 1.69.
On the same counts, the results for `N#Cc1c(-c2ccccc2)[n+]([O-])c2ccc(C(F)(F)F)cc2[n+]1[O-]` are 100%, 15.1 µM and 2.72.
For the molecule `N#Cc1c(-c2ccc(F)cc2)[n+]([O-])c2ccc(C(F)(F)F)cc2[n+]1[O-]`, in the series on Trypanosoma cruzi [1], the inhibition of growth at 25 µM was 100%. This molecule also registered an IC50 in the series on Trypanosoma cruzi [2] of 14.9 µM. This molecule came in with a logP in series [3] of 3.1.
With `N#Cc1c(-c2ccc(Cl)cc2)[n+]([O-])c2ccc(Cl)cc2[n+]1[O-]`, the inhibition of growth at 25 µM with Trypanosoma cruzi [1] stood at 97.5%. This molecule also had a half-inhibitory concentration (IC50) with Trypanosoma cruzi [2] of 15.3 µM. Moreover, the logP in series [3] was determined as 2.87.
Turning to `COc1ccc(-c2c(C#N)[n+]([O-])c3cc(C(F)(F)F)ccc3[n+]2[O-])cc1`, the inhibition of growth at 25 µM in the series with Trypanosoma cruzi [1] turned out to be 114%. Also, the IC50 in the series on Trypanosoma cruzi [2] amounted to 10.7 µM. The logP in series [3] was determined as 2.45.
Regarding `N#Cc1c(-c2ccccc2)[n+]([O-])c2ccc(Cl)cc2[n+]1[O-]`, the inhibition of growth at 25 µM in the series with Trypanosoma cruzi [1] was determined as 97.8%. The same molecule yielded an IC50 with Trypanosoma cruzi [2] of 18.1 µM. Moreover, the lipophilicity (logP) in series [3] turned out to be 2.35.
For `N#Cc1c(-c2ccc(Cl)cc2)[n+]([O-])c2ccccc2[n+]1[O-]`, the inhibition of growth at 25 µM in the series on Trypanosoma cruzi [1] was 97.1%. The molecule further showed an IC50 in the series with Trypanosoma cruzi [2] of 18.1 µM. The molecule further gave a lipophilicity (logP) in series [3] of 2.35.
On the same counts, the results for `COc1ccc2c(c1)[n+]([O-])c(C#N)c(-c1ccc(Cl)cc1)[n+]2[O-]` are 111%, 14.3 µM and 2.09.
Consider `COc1ccc2c(c1)[n+]([O-])c(C#N)c(-c1ccc(F)cc1)[n+]2[O-]`, for which the inhibition of growth at 25 µM in the series on Trypanosoma cruzi [1] is 84.2%. For the same molecule, the IC50 with Trypanosoma cruzi [2] amounted to 14.6 µM. For the same molecule, the logP in series [3] turned out to be 1.97.
The corresponding values for `Cc1ccc(-c2c(C#N)[n+]([O-])c3cc(C)ccc3[n+]2[O-])cc1` are 41.6%, 50 µM and 2.33.
On the same counts, the results for `COc1ccc(-c2c(C#N)[n+]([O-])c3cc(Cl)ccc3[n+]2[O-])cc1` are 110%, 14.3 µM and 2.09.
As for `N#Cc1c(-c2ccc(OC(F)(F)F)cc2)[n+]([O-])c2ccc(F)cc2[n+]1[O-]`, in the series with Trypanosoma cruzi [1], the inhibition of growth at 25 µM came out at 80.2%. In the series with Trypanosoma cruzi [2], this molecule displayed a 50% inhibitory concentration (IC50) of 13.1 µM. In series [3], this molecule returned a lipophilicity (logP) of 2.33.
The corresponding values for `Cc1ccc(-c2c(C#N)[n+]([O-])c3cc(F)ccc3[n+]2[O-])cc1` are 87.3%, 17.4 µM and 2.48.
On the same counts, the results for `N#Cc1c(-c2ccc(Cl)cc2)[n+]([O-])c2ccc(C(F)(F)F)cc2[n+]1[O-]` are 100%, 9.2 µM and 3.22.
For `CC1CS(=O)(=O)CCN1/N=C/c1ccc([N+](=O)[O-])o1` (centres undefined) [NIFURTIMOX], the inhibition of growth at 25 µM with Trypanosoma cruzi [1] stood at 100%. The molecule also returned a logP in series [3] of -0.746.

Source of the values: ChEMBL document CHEMBL1208769, “Anti-T. cruzi activities and QSAR studies of 3-arylquinoxaline-2-carbonitrile di-N-oxides” (Bioorg Med Chem Lett, 2010).
